Laboratory results from ChEMBL document CHEMBL5696442, “Discovery of type II inhibitors of TGFβ-activated kinase 1 (TAK1) and mitogen-activated protein kinase kinase kinase kinase 2 (MAP4K2)” (J Med Chem, 2015).
Activity calls are given as the source filed them. No cut-off for these calls is given here.

Tests used:
[1] = target: Tyrosine-protein kinase CSK (Homo sapiens, UniProt P41240); assay: Inhibition of CSK ACT labeling site harbouring VSDFGLTKEASSTQDTGKLPVKWTAPEALR in human Huh-7 cell lysate at 1 uM by KiNativ Profiling analysis relative to control; format: subcellular
Chain of Tyrosine-protein kinase CSK (P41240 2-450 limits assumed): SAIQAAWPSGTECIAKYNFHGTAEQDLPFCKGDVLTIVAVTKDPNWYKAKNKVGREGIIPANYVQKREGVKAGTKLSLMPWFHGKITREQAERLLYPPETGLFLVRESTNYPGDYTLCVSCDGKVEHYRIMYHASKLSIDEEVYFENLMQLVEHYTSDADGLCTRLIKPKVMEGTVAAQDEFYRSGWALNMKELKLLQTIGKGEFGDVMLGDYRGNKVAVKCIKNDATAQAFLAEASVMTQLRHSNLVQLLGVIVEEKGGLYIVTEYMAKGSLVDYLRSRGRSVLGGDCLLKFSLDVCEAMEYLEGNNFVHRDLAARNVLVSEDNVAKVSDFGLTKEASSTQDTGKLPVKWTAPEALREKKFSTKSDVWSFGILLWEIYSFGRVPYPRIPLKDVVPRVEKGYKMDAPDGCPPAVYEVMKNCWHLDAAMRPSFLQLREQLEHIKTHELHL

[2] = target: Tyrosine-protein kinase Fer (Homo sapiens, UniProt P16591); assay: Inhibition of FER Lys1 labeling site in human A-375 cells at 5 uM by KiNativ Profiling analysis relative to control; format: cell-based
Chain of Tyrosine-protein kinase Fer (P16591 whole entry, looked up): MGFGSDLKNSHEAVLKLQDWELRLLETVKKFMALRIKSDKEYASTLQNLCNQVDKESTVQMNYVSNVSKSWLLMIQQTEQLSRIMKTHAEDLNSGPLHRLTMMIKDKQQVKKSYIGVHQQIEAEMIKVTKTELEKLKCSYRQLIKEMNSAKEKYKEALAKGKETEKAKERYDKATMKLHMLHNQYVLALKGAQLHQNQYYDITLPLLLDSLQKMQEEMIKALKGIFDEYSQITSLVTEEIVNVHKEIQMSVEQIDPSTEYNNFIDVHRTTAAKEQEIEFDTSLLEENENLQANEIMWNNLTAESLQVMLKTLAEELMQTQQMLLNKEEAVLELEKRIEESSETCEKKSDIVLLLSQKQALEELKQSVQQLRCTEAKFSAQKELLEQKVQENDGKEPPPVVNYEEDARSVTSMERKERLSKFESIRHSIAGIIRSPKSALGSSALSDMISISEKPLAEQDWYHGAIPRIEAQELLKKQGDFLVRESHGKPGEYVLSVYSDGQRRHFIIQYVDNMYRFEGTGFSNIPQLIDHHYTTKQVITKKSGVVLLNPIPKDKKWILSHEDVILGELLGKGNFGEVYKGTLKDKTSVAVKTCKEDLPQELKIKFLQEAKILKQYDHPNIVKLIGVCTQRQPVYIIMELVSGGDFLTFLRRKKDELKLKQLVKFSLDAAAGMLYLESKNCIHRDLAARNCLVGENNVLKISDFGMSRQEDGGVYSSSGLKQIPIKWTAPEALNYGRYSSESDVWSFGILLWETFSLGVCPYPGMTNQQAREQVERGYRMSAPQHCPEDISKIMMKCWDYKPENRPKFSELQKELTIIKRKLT

[3] = target: T1, Mitogen-activated protein kinase kinase kinase 2 (Homo sapiens) (UniProt Q9Y2U5); assay: Inhibition of MAP3K2 Lys1 labeling site harbouring ELAVKQVQFDPDSPETSKEVNALECEIQLLK in human A-375 cells at 5 uM by KiNativ Profiling analysis relative to control; format: cell-based
T1 sequence (whole entry): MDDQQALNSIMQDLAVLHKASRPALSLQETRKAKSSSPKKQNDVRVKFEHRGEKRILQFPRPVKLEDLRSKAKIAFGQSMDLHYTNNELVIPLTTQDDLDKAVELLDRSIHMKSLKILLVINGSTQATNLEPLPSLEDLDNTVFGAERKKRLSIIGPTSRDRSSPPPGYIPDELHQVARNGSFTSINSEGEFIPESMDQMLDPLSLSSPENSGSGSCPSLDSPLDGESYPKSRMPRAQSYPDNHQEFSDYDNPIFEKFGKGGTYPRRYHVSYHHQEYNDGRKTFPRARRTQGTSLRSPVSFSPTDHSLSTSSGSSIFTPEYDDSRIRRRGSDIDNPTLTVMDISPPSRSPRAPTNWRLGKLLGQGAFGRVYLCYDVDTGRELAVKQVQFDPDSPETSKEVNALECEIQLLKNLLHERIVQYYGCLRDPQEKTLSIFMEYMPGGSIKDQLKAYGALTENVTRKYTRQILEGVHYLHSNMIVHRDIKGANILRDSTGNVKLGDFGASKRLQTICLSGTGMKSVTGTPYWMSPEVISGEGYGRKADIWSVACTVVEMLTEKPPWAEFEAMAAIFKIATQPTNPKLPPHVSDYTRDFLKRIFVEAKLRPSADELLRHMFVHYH

[4] = target: Serine/threonine-protein kinase Nek7 (Homo sapiens) (UniProt Q8TDX7); assay: Inhibition of NEK7 Lys2 labeling site in human A-375 cells at 0.5 uM by KiNativ Profiling analysis relative to control; format: cell-based
Chain of Serine/threonine-protein kinase Nek7 (Homo sapiens) (Q8TDX7 whole entry, looked up): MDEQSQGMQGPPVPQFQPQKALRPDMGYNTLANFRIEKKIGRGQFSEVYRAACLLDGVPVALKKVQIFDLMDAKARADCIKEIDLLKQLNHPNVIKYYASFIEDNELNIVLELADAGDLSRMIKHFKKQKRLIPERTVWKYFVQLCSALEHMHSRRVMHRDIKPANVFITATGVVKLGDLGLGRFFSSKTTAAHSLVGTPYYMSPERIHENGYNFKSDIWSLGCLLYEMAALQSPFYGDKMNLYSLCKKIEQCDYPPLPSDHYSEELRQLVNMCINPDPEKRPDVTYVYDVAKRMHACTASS

[5] = target: T2, Serine/threonine-protein kinase NLK (Homo sapiens) (UniProt Q9UBE8); assay: Inhibition of NLK Lys2 labeling site in human A-375 cells at 0.5 uM by KiNativ Profiling analysis relative to control; format: cell-based
T2 sequence (whole entry): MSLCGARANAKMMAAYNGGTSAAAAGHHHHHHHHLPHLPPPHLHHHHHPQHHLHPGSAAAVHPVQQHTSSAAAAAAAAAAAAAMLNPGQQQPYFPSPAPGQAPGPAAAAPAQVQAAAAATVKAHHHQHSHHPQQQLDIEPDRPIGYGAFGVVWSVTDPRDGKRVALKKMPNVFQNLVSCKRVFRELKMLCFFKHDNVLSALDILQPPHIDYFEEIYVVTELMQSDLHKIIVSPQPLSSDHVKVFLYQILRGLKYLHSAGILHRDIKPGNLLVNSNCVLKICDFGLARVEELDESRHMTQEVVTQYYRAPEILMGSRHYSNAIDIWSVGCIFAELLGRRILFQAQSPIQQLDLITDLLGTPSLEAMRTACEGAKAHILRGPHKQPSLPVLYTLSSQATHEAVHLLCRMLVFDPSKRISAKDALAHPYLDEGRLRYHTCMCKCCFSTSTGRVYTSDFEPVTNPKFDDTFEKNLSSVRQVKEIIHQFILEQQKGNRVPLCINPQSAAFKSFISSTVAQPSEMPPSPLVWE

[6] = target: TRAF2 and NCK-interacting protein kinase (Homo sapiens) (UniProt Q9UKE5); assay: Inhibition of ZC2/TNIK Lys2 labeling site in human A-375 cells at 0.5 uM by KiNativ Profiling analysis relative to control; format: cell-based
Chain of TRAF2 and NCK-interacting protein kinase (Homo sapiens) (Q9UKE5 whole entry, looked up): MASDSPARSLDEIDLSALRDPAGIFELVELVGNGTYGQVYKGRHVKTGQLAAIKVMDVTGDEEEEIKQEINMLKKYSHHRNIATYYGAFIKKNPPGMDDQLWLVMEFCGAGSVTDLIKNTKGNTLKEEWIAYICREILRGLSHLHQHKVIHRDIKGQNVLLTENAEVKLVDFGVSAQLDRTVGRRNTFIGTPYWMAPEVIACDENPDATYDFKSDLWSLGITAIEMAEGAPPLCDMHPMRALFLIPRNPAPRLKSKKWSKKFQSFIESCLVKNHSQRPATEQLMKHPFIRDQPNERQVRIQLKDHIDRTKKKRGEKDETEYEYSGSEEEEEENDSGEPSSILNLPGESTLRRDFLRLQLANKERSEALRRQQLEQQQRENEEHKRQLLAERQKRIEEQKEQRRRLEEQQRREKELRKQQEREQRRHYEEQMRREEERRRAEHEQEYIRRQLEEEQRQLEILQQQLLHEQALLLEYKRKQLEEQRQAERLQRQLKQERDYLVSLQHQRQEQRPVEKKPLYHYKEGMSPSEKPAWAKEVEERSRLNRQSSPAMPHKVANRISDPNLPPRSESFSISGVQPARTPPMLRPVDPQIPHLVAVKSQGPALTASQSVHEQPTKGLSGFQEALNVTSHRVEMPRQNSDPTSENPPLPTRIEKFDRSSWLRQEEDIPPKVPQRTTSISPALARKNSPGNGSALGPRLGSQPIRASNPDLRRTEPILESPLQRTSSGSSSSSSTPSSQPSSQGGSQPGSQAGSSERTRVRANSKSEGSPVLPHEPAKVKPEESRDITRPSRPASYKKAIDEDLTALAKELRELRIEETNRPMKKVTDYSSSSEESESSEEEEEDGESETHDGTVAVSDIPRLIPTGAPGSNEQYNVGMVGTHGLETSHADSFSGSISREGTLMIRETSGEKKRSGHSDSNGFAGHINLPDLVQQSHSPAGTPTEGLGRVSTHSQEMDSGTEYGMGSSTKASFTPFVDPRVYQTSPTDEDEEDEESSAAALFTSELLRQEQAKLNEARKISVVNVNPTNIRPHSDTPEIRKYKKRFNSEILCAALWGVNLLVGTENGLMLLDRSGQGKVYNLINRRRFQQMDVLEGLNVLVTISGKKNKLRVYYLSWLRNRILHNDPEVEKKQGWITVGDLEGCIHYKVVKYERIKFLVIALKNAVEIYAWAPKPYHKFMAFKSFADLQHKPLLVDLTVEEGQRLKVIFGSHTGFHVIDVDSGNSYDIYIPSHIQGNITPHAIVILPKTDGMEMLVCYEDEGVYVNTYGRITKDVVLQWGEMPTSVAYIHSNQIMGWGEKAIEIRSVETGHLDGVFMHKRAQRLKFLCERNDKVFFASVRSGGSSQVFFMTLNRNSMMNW

[7] = target: T3, Serine/threonine-protein kinase 3 (Homo sapiens) (UniProt Q13188); assay: Inhibition of MST2 Lys2 labeling site harbouring DIKAGNILLNTEGHAK in human A-375 cells at 5 uM by KiNativ Profiling analysis relative to control; format: cell-based
T3 sequence (whole entry): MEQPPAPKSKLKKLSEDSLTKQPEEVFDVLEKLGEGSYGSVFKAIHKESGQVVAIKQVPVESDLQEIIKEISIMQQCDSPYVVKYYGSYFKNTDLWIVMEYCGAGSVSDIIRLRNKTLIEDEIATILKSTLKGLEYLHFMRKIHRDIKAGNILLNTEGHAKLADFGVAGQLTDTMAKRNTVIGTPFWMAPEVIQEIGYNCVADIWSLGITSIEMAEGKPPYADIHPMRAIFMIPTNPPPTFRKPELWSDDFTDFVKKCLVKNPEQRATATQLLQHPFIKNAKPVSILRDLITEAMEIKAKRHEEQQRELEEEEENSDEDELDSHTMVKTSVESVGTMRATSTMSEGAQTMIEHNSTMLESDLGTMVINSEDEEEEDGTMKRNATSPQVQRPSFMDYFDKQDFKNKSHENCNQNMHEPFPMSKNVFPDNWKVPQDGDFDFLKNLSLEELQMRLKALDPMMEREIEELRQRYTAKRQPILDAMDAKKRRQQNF

[8] = target: Focal adhesion kinase 1 (Homo sapiens) (UniProt Q05397); assay: Inhibition of FAK Lys1 labeling site in human A-375 cells at 0.5 uM by KiNativ Profiling analysis relative to control; format: cell-based
Chain of Focal adhesion kinase 1 (Homo sapiens) (Q05397 2-1052 limits assumed): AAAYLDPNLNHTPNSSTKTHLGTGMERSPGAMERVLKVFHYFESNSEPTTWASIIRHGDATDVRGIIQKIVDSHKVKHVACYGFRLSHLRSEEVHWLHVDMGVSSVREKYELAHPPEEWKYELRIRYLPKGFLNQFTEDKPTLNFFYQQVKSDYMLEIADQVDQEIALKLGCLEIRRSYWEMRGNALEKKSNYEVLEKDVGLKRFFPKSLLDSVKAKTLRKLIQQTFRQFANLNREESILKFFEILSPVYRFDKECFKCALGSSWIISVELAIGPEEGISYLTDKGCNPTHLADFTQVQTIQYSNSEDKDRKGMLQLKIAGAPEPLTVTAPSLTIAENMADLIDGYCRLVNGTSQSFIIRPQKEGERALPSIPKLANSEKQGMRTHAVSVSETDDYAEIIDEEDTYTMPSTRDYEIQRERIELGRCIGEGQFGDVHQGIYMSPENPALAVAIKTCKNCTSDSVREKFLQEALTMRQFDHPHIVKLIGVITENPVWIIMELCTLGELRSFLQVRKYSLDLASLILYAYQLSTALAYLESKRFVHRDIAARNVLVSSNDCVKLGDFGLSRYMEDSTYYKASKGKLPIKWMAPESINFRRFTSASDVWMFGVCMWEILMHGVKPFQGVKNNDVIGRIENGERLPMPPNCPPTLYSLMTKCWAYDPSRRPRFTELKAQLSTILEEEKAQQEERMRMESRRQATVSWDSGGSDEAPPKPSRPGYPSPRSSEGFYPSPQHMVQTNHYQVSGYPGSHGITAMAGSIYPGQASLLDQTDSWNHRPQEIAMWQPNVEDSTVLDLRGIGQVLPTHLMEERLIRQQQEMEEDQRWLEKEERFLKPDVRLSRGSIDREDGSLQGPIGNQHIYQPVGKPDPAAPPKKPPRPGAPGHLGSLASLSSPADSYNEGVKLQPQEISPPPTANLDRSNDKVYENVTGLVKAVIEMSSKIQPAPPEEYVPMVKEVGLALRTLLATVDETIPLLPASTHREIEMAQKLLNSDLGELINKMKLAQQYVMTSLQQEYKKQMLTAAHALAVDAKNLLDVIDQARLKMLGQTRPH
How it was run: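 Live A375 melanoma cells were treated with compound at 5 or 0.5 μM, then lysed. Lysates were labeled with a lysine-reactive ATP or ADP-biotin probe. Read-out was the compound's protection of kinase labeling sites from probe labeling (KiNativ).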

[9] = target: T4, EKC/KEOPS complex subunit TP53RK (Homo sapiens) (UniProt Q96S44); assay: Inhibition of PRPK ATP Loop labeling site in human A-375 cells at 0.5 uM by KiNativ Profiling analysis relative to control; format: cell-based
T4 sequence (whole entry): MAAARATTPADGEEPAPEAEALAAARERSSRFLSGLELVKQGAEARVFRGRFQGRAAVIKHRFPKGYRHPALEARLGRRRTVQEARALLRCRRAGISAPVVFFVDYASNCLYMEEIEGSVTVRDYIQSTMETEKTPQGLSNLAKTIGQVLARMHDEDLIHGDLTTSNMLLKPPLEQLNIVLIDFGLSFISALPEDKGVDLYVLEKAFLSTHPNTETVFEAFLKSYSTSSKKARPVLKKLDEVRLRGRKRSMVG

[10] = target: TRAF2 and NCK-interacting protein kinase (Homo sapiens) (UniProt Q9UKE5); assay: Inhibition of ZC2/TNIK Lys1 labeling site in human A-375 cells at 5 uM by KiNativ Profiling analysis relative to control; format: cell-based
GEN2.2 = assay: Inhibition of CL097 induced p38 phosphorylation level in human GEN2.2 cells at 1 uM preincubated with compound for 1 hr followed by CL097 stimulation and measured after 30 mins by Western blot analysis; format: functional, cell-based
How it was run: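 Gen2.2 cells were pretreated with compound at 1 μM for 1 h, then stimulated with CL097 for 30 min. Lysates were analysed by Western blot for phosphorylation of p105, p38 and JNK1/2.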

## CNc1cc(Oc2cc(C(=O)Nc3cc(N4CCN(C)CC4)cc(C(F)(F)F)c3)ccc2C)ncn1
[1]
  inhibition: 26.9%

## CCN1CCN(Cc2ccc(NC(=O)c3ccc(C)c(/C=C/c4cnc5[nH]ccc5c4OC)c3)cc2C(F)(F)F)CC1
[2]
  inhibition: 80.3%
[3]
  inhibition: 60.6%
[4]
  inhibition: 10.7%
[5]
  inhibition: 27.3%
[6]
  inhibition: 48.1%
[7]
  inhibition: 14.1%
[8]
  inhibition: -2%
[9]
  inhibition: 9.6%
[10]
  inhibition: > 95%

## CNc1cc(Oc2cc(C(=O)Nc3cc(-n4cnc(C)c4)cc(C(F)(F)F)c3)ccc2C)ncn1
GEN2.2
  inhibition: inactive
[1]
  inhibition: -2.8%

## CCN1CCN(Cc2ccc(NC(=O)c3ccc(C)c(Oc4ccnc5[nH]ccc45)c3)cc2C(F)(F)F)CC1
[2]
  inhibition: 98.1%
[3]
  inhibition: 44.4%
[4]
  inhibition: 7.8%
[5]
  inhibition: 3.1%
[6]
  inhibition: 70.8%
GEN2.2
  inhibition: Active
[7]
  inhibition: 3.5%
[8]
  inhibition: 9.3%
[9]
  inhibition: 9.2%
[10]
  inhibition: > 95%
